# Test results taken from publication PMC6634314 (Cell chemical biology, 2019).
# How the values were obtained:
# [1] = system: MAP2K2; test: MIB washout assay; type: binding, Human; conditions: H23 cells, 1 μM 4h, MIB pulldown ratio SM1-71/SM1-71-R
# [2] = system: MAP2K1; test: MIB washout assay; type: binding, Human; conditions: H23 cells, 1 μM 4h, MIB pulldown ratio SM1-71/SM1-71-R
# [3] = target: BMP2K (Homo sapiens, UniProt Q9NSY1); test: MIB washout assay; type: binding; conditions: H23 cells, 1 μM 4h, MIB pulldown ratio SM1-71/SM1-71-R
# [4] = target: T1, LIMK1 (Homo sapiens, UniProt P53667); test: MIB washout assay; type: binding; conditions: H23 cells, 1 μM 4h, MIB pulldown ratio SM1-71/SM1-71-R
# [5] = system: MAPK1; test: MIB washout assay; type: binding, Human; conditions: H23 cells, 1 μM 4h, MIB pulldown ratio SM1-71/SM1-71-R
# [6] = system: PIK3R4; test: MIB washout assay; type: binding, Human; conditions: H23 cells, 1 μM 4h, MIB pulldown ratio SM1-71/SM1-71-R
# [7] = system: DDR1; test: MIB washout assay; type: binding, Human; conditions: H23 cells, 1 μM 4h, MIB pulldown ratio SM1-71/SM1-71-R
# [8] = system: MET; test: MIB washout assay; type: binding, Human; conditions: H23 cells, 1 μM 4h, MIB pulldown ratio SM1-71/SM1-71-R
# [9] = system: EPHA10; test: MIB washout assay; type: binding, Human; conditions: H23 cells, 1 μM 4h, MIB pulldown ratio SM1-71/SM1-71-R
# [10] = system: PIP4K2C; test: MIB washout assay; type: binding, Human; conditions: H23 cells, 1 μM 4h, MIB pulldown ratio SM1-71/SM1-71-R
# [11] = system: EIF2AK3; test: MIB washout assay; type: binding, Human; conditions: H23 cells, 1 μM 4h, MIB pulldown ratio SM1-71/SM1-71-R
# [12] = system: PIP5K1A; test: MIB washout assay; type: binding, Human; conditions: H23 cells, 1 μM 4h, MIB pulldown ratio SM1-71/SM1-71-R
# [13] = system: MAPK3; test: MIB washout assay; type: binding, Human; conditions: H23 cells, 1 μM 4h, MIB pulldown ratio SM1-71/SM1-71-R
# [14] = system: TK2; test: MIB washout assay; type: binding, Human; conditions: H23 cells, 1 μM 4h, MIB pulldown ratio SM1-71/SM1-71-R
# [15] = system: PRKDC; test: MIB washout assay; type: binding, Human; conditions: H23 cells, 1 μM 4h, MIB pulldown ratio SM1-71/SM1-71-R
# [16] = system: CSNK1A1; test: MIB washout assay; type: binding, Human; conditions: H23 cells, 1 μM 4h, MIB pulldown ratio SM1-71/SM1-71-R
# [17] = system: ACVR1; test: MIB washout assay; type: binding, Human
# [18] = target: T2, GAK (Homo sapiens, UniProt O14976); test: mass shift assay; type: binding; conditions: incubated 4 and 24h
# T2 sequence (O14976 1-1311): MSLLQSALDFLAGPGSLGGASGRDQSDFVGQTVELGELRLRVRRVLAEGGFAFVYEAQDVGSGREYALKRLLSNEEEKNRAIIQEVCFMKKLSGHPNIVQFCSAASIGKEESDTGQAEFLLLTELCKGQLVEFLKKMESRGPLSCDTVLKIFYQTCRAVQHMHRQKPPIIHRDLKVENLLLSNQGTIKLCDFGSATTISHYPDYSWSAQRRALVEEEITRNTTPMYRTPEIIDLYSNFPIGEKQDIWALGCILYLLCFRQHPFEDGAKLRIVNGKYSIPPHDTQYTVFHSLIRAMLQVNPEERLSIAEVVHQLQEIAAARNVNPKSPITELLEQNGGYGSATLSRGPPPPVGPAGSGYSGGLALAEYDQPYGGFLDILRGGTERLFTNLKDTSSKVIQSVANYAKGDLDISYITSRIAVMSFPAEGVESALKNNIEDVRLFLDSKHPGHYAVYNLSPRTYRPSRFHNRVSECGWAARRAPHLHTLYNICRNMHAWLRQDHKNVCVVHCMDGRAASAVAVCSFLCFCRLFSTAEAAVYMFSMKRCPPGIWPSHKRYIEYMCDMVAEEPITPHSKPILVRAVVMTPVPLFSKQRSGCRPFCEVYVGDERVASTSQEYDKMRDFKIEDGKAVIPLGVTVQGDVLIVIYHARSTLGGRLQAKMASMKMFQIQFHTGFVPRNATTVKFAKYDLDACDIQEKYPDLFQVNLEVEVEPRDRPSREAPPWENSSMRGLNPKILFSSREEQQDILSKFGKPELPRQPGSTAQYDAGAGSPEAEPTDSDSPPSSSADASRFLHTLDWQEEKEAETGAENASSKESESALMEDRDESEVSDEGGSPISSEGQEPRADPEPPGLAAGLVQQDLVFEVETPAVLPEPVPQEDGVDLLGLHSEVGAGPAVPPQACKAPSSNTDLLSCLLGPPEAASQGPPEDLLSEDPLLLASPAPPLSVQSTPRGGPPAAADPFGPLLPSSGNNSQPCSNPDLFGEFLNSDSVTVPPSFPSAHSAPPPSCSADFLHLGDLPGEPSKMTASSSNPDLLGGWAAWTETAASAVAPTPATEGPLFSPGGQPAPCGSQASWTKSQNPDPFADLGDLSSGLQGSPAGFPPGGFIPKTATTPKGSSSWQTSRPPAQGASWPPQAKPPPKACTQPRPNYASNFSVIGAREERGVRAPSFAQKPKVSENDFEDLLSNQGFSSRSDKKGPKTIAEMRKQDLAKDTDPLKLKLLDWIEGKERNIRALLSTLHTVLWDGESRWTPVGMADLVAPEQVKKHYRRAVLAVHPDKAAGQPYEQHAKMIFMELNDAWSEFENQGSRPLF
# Procedure, shortened: (§1)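 Kinase protein at 0.12 mM in 10 mM HEPES pH 7.5, 500 mM NaCl, incubated with 0.2 mM test compound at 4°C for 4 h and 24 h. Samples were diluted in 0.1% formic acid and desalted on a C3 pre-column. ESI-TOF was run in positive mode at 120 V, and intact mass was obtained by deconvolution to detect the adduct.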
# [19] = target: MAP2K7 (Homo sapiens, UniProt O14733); test: mass shift assay; type: binding; conditions: incubated 4 and 24h
# Procedure, shortened: as §1
# [20] = target: T2, GAK; test: MIB dose-dependent kinase inhibition assay; type: binding; conditions: read-out: IC50 in the MIB assay, H23 cell lysate, overnight 4°C
# [21] = target: YES1 (Homo sapiens, UniProt P07947); test: MIB dose-dependent kinase inhibition assay; type: binding; conditions: read-out: IC50 in the MIB assay, H23 cell lysate, overnight 4°C
# [22] = target: T1, LIMK1; test: MIB dose-dependent kinase inhibition assay; type: binding; conditions: read-out: IC50 in the MIB assay, H23 cell lysate, overnight 4°C
# [23] = target: MAP2K1/2; test: MIB dose-dependent kinase inhibition assay; type: binding, Human; conditions: read-out: IC50 in the MIB assay, H23 cell lysate, overnight 4°C
# T1 sequence (P53667 whole entry): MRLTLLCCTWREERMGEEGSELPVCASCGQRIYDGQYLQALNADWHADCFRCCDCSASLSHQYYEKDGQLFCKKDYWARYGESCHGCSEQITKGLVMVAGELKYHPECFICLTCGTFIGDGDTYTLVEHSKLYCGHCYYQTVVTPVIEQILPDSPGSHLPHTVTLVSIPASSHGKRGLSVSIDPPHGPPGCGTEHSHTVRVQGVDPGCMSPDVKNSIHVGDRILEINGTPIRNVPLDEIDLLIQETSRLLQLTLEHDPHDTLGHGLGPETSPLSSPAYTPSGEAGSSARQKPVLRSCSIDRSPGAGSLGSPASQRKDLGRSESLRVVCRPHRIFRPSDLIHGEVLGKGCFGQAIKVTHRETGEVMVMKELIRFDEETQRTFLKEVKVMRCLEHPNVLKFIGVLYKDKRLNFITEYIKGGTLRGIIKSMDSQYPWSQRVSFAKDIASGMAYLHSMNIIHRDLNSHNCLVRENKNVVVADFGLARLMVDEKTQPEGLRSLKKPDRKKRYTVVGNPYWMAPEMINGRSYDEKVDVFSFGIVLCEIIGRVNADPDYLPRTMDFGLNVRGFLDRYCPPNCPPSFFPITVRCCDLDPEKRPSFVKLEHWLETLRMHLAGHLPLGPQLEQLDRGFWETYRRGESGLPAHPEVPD
# BMP2K, sequence (Q9NSY1 whole entry): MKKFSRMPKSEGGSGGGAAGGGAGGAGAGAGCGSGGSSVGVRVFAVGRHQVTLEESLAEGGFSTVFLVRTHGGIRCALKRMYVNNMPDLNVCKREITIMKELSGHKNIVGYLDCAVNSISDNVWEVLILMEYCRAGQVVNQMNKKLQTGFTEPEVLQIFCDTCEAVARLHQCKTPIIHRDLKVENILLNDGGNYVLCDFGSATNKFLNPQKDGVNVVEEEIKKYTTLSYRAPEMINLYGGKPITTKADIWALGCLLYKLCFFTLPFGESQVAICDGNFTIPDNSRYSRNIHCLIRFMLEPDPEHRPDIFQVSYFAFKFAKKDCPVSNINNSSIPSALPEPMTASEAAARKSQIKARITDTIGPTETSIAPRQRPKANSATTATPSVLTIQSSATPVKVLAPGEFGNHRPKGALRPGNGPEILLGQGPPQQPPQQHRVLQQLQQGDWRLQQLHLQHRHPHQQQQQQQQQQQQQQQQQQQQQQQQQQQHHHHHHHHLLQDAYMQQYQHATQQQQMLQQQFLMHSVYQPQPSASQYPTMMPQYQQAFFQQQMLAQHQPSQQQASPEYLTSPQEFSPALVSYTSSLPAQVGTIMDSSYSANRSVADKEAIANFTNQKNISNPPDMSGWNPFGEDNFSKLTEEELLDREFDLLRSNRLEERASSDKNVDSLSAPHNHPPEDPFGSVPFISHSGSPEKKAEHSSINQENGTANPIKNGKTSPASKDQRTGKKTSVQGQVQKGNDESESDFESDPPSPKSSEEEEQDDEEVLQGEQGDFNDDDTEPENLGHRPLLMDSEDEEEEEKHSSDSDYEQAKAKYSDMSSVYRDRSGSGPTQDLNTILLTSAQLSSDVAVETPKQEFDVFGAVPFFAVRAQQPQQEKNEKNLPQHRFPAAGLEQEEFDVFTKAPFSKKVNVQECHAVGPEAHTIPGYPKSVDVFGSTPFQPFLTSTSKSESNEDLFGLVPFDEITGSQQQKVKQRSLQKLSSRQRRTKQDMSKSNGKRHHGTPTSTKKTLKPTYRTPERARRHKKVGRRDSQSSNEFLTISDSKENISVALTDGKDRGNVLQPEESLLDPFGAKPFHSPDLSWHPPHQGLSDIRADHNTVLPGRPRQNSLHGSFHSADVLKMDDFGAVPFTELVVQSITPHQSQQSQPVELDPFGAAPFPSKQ
# YES1, sequence (P07947 whole entry): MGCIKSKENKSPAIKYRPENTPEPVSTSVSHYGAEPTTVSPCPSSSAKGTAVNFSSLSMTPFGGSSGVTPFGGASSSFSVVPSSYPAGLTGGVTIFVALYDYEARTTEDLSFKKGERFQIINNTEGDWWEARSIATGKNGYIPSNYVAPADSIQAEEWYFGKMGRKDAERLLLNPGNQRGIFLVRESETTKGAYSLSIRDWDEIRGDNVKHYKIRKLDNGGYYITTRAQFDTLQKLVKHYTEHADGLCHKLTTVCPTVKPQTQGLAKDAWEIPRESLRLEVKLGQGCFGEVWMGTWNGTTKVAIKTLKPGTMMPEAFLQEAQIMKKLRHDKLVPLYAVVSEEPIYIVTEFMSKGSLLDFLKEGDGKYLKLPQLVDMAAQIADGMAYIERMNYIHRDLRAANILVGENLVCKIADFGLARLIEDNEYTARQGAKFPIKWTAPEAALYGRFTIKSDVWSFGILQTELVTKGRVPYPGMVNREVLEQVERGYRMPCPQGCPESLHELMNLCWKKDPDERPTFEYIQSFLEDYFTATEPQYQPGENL
# MAP2K7, sequence (O14733 whole entry, species assumed): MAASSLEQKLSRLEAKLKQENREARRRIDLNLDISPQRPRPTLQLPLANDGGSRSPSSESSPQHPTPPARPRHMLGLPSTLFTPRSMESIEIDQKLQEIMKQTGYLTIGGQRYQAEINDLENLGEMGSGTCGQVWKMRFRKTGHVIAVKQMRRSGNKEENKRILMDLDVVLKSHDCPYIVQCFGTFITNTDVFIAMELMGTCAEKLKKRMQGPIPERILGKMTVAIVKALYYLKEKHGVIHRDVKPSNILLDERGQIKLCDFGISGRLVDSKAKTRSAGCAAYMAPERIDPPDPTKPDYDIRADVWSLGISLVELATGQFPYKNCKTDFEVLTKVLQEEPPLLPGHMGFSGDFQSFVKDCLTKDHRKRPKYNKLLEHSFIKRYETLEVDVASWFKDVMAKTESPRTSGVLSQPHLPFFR
structure (smiles),measurement,setting,value
C=CC(=O)Nc1ccccc1Nc1nc(Nc2ccc(N3CCN(C)CC3)cc2)ncc1Cl [SM1-71],BI-0h,[1]; 0h post-washout,0.03
same,BI-6h,[1]; 6h post-washout,0.18
same,BI-0h,[2]; 0h post-washout,0.05
same,BI-6h,[2]; 6h post-washout,0.36
same,BI-0h,[3]; 0h post-washout,0.23
same,BI-6h,[3]; 6h post-washout,0.27
same,BI-0h,[4]; 0h post-washout,0.21
same,BI-6h,[4]; 6h post-washout,0.23
same,BI-0h,[5]; 0h post-washout,0.19
same,BI-6h,[5]; 6h post-washout,0.39
same,BI-0h,[6]; 0h post-washout,0.36
same,BI-6h,[6]; 6h post-washout,0.47
same,BI-0h,[7]; 0h post-washout,0.68
same,BI-6h,[7]; 6h post-washout,0.59
same,BI-0h,[8]; 0h post-washout,0.75
same,BI-6h,[8]; 6h post-washout,0.53
same,BI-0h,[9]; 0h post-washout,0.72
same,BI-6h,[9]; 6h post-washout,0.63
same,BI-0h,[10]; 0h post-washout,0.8
same,BI-6h,[10]; 6h post-washout,0.6
same,BI-0h,[11]; 0h post-washout,0.8
same,BI-6h,[11]; 6h post-washout,0.66
same,BI-0h,[12]; 0h post-washout,0.56
same,BI-6h,[12]; 6h post-washout,0.75
same,BI-0h,[13]; 0h post-washout,0.62
same,BI-6h,[13]; 6h post-washout,0.54
same,BI-0h,[14]; 0h post-washout,0.83
same,BI-6h,[14]; 6h post-washout,0.95
same,BI-0h,[15]; 0h post-washout,0.76
same,BI-6h,[15]; 6h post-washout,0.77
same,BI-0h,[16]; 0h post-washout,0.91
same,BI-6h,[16]; 6h post-washout,0.74
same,BI-0h,"[17]; H23 cells, 1 μM 4h, 0h post-washout, MIB pulldown ratio SM1-71/SM1-71-R",0.81
same,BI-6h,"[17]; H23 cells, 1 μM 4h, 6h post-washout, MIB pulldown ratio SM1-71/SM1-71-R",0.3
same,Binding,[17]; class from BI 0h and 6h,Weakly Irreversible
same,covalent adduct formation (mass shift),[18],formed covalent adducts
same,covalent adduct formation (mass shift),[19],formed covalent adducts
same,IC50,[20],< 0.01 µM
same,IC50,[21],< 0.01 µM
same,IC50,[22],< 0.01 µM
same,IC50,[23],< 0.01 µM
